In the library only some 2% were active in any assay of this set; here they are far more common.
SR-BI DiI-HDL act: activators of SR-BI mediated DiI-HDL uptake, primary screen, ldlA[mSR-BI] CHO cells, DiI fluorescence; activation, % at 12.5 µM; AID 504775, 2011; actives 0.096% (n = 320,000); 3 h; 100 = double the neutral-control signal;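 active means mean replicate activation of at least 60% and every replicate at or above 60%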
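System: CHO ldlA[mSR-BI] cells / Medium: HEPES-buffered (25 mM, pH 7.4) F12 plus 0.5% BSA / Probe or stimulus: labelled HDL, 10 µg/mL / Doses: single compound concentration, delivered by pin transfer / Schedule: 3 h, 37 °C / Measured by: DiI fluorescence, bottom read / Measure: cell-associated DiI fluorescence as measure of HDL uptake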
NSD2 HMT inh: NSD2 histone methyltransferase inhibitors, primary screen, biochemical, AlphaScreen, single concentration, set 2; Histone-lysine N-methyltransferase NSD2 (Homo sapiens), O96028; inhibition, % at 12.5 µM; AID 743445, 2014; NSD2 peptide methylation, 120 min; actives 0.54% (n = 310,000); in the data active means inhibition above about 50%
Target sequence (O96028 whole entry, looked up): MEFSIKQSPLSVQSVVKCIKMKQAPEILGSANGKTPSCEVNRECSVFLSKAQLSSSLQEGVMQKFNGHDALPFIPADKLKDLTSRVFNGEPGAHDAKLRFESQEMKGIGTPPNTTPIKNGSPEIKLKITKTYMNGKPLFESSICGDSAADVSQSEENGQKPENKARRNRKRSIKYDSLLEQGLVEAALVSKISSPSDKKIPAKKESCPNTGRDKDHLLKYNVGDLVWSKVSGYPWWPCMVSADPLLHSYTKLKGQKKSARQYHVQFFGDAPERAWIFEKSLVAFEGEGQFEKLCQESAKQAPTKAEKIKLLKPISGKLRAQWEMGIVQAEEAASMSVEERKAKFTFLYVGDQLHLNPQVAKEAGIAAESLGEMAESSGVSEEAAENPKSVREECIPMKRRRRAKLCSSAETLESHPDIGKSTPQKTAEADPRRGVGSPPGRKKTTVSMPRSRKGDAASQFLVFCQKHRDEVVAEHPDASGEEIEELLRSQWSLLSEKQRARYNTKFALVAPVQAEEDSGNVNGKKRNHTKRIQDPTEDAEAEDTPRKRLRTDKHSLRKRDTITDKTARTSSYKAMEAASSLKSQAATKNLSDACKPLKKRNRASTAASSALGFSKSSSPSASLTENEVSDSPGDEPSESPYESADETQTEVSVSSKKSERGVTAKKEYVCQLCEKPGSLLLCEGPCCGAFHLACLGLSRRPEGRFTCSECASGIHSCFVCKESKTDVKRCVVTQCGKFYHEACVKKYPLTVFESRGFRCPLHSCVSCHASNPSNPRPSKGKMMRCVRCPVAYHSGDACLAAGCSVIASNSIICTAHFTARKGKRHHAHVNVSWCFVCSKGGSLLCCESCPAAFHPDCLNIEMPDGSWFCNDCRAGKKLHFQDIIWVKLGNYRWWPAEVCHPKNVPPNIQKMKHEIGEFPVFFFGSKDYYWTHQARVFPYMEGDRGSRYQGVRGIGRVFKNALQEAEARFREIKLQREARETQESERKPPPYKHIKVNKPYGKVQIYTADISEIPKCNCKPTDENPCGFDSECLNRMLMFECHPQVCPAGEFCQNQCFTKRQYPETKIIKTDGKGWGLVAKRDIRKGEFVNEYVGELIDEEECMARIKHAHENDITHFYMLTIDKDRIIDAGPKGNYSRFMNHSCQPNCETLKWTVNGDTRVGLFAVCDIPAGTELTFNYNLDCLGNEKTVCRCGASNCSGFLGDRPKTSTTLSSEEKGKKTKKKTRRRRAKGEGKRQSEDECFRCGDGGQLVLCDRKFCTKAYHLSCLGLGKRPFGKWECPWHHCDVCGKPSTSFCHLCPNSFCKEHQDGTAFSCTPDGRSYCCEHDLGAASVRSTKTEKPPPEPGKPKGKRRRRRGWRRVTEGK
ARNT-TACC3 inh: disruptors of ARNT/TACC3 protein interaction, primary screen, biochemical, AlphaScreen, single concentration; AlphaScreen His-ARNT PAS-B/GST-TACC3 binding, luminescence; TACC3 fragment carries E629A point mutation; inhibition, % at 9.99 µM; actives 0.66% (n = 390,000);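 active means mean inhibition of replicates at least 50% and at least half of replicates each reaching 50%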
sPLA2-III inh: human group III sPLA2 inhibitors, primary screen, biochemical, QFRET, BODIPY PC-A2 liposome substrate | QFRET BODIPY PC-A2 liposome hydrolysis, fluorescence | actives 0.56% (n = 370,000) | Group 3 secretory phospholipase A2 (Homo sapiens), Q9NZ20 | inhibition, % at 12.2 µM;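 active means inhibition above mean plus 3 SD of compounds lying within the high and low control bounds, cut at about 19% in these data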
XiGFP reactiv: activators of inactive X chromosome reactivation, primary screen, imaging, XiGFP fibroblasts, GFP high-content imaging, set 2; AID 743238, 2013; activation, % at 7.58 µM; actives 0.055% (n = 360,000); XiGFP mouse fibroblasts, % GFP-positive cells imaging, 3 d; cells co-treated with 5-aza-dC sensitizer; scaled so ellipticine positive control = 100%;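 active means mean normalized replicate activation at least 10% and every replicate at or above 10%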
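System: 68-5-11 XiGFP fibroblast line | Buffer or medium: DMEM containing 5-aza-dC | Compound: Single point | Times: Compounds 3 days, fix/stain 15 min at room temperature | Benchmarks: Positive control ellipticine, 6 µM final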
SR-BI HDL uptake: inhibitors of SR-BI mediated HDL lipid uptake, primary screen, ldlA[mSR-BI] cells, fluorescence, single point. ldlA[mSR-BI] CHO cells, DiI-HDL uptake fluorescence, 3 h. inhibition, % at 12.5 µM. actives 0.96% (n = 320,000). Scavenger receptor class B member 1 (Mus musculus), Q61009;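 active means mean replicate inhibition of at least 70% and a set share of replicates each scoring 70 or more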
sPLA2 confirm: human group III sPLA2 inhibitors, confirmation, biochemical, QFRET, triplicate. inhibition, % at 12.2 µM. actives 34% (n = 2,000). AID 743280, 2014. shares compounds with sPLA2-III inh. recombinant hGIII-sPLA2, BODIPY PC-A2 QFRET fluorescence;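 active means mean inhibition across triplicates above the hit cutoff set in the earlier primary screen, cut at about 19% in these data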
535nm interf: 535nm fluorescence optical interference, confirmation, artefact control for HGIII-sPLA2 inhibitor project, biochemical, QFRET; shares compounds with sPLA2-III inh; BODIPY FL product fluorescence interference; inhibition, % at 12.2 µM; actives 8.5% (n = 2,000);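 active means average inhibition above the solvent-only control mean plus 3 SD, cut at about 6% in these data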
BODIPY interf DR: 535nm fluorescence optical interference, dose response, artefact control for HGIII-sPLA2 inhibitor project, biochemical, QFRET | shares compounds with sPLA2-III inh | BODIPY FL product fluorescence interference, cell-free | IC50, µM | 240 tested, under 10 active;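 active means IC50 at or below 10 µM; inactive means IC50 above 10 µM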
Alpha artifact: AlphaScreen signal interference with preloaded methylated product, dose response, artefact control for NSD2 inhibitor project, biochemical, cherry-picked samples | shares compounds with NSD2 HMT inh | actives 9.4% (n = 1,500) | AlphaScreen artifact counterscreen, preloaded methylated H4 peptide | AID 1053174, 2014 | AC35, µM (top dose mostly 10 µM); call rule not given here
Hits are given with their value.

Screening CN(C)c1ccc(/C=C/C=C/c2sc3ccccc3[n+]2C)cc1 returned SR-BI DiI-HDL act inactive, NSD2 HMT inh 57, ARNT-TACC3 inh inactive, sPLA2-III inh 21, XiGFP reactiv inactive, SR-BI HDL uptake inactive, sPLA2 confirm 41, 535nm interf inactive, BODIPY interf DR inactive and Alpha artifact 10µM.
Screening CCn1nc(/C=C/c2ccccc2)nc2c(=O)n(C)c(=O)nc1-2 returned SR-BI DiI-HDL act inactive, NSD2 HMT inh active, ARNT-TACC3 inh inactive, sPLA2-III inh inactive, XiGFP reactiv inactive, SR-BI HDL uptake inactive and Alpha artifact inactive.
Screening O=C(CCC(=O)N1CC2C[C@@H](C1)Cn1c2cccc1=O)NCCc1ccccc1F returned SR-BI DiI-HDL act inactive, sPLA2-III inh inactive and SR-BI HDL uptake inactive.
`CC(=O)c1ccc(OCC(=O)N2CCCC(N(C)Cc3ccccc3)C2)cc1` (stereo unspecified) gave SR-BI DiI-HDL act inactive, NSD2 HMT inh inactive, ARNT-TACC3 inh inactive, sPLA2-III inh inactive, XiGFP reactiv inactive and SR-BI HDL uptake inactive.
CCOC(=O)c1sc(/N=C/c2c(O)n(-c3ccccc3)c(=O)[nH]c2=O)c(C#N)c1C was read as SR-BI DiI-HDL act inactive, ARNT-TACC3 inh inactive, sPLA2-III inh inactive and SR-BI HDL uptake inactive.
Screening Cc1cc(-c2cc(C)c(N)c(C)c2)cc(C)c1N returned SR-BI DiI-HDL act inactive, sPLA2-III inh 22, SR-BI HDL uptake inactive, sPLA2 confirm 22 and 535nm interf inactive.
CCCCCSc1cc(OC)c(CCNC)cc1OC was read as SR-BI DiI-HDL act inactive, NSD2 HMT inh 61, ARNT-TACC3 inh inactive, sPLA2-III inh inactive, SR-BI HDL uptake inactive and Alpha artifact inactive.
For CCn1nc(-c2cccs2)nc2c(=O)n(C)c(=O)nc1-2 the results were SR-BI DiI-HDL act inactive, ARNT-TACC3 inh inactive and SR-BI HDL uptake inactive.
For CC1OC(OC2CC(O)C3(CO)C4C(O)CC5(C)C(C6=CC(=O)OC6)CCC5(O)C4CCC3(O)C2)C(O)C(O)C1O (stereo unspecified) the results were SR-BI DiI-HDL act inactive, ARNT-TACC3 inh inactive, sPLA2-III inh 28, SR-BI HDL uptake inactive, sPLA2 confirm inactive and 535nm interf inactive.
`COc1cc(/C=C(/C)[N+](=O)[O-])ccc1OCc1ccccc1Cl` gave SR-BI DiI-HDL act inactive and SR-BI HDL uptake inactive.
`C[C@@H]1CN([C@H](C)CO)C(=O)c2c(c3ccccc3n2C)-c2ccccc2CO[C@@H]1CN(C)C(=O)Oc1ccccc1` gave XiGFP reactiv inactive.
For O=C(CCC(=O)N1C[C@H]2C[C@@H](C1)c1cccc(=O)n1C2)NCc1ccc(F)cc1 the results were SR-BI DiI-HDL act inactive, sPLA2-III inh inactive and SR-BI HDL uptake inactive.
COc1ccc(N2C(=O)NC(=O)/C(=C\c3ccc([N+](=O)[O-])s3)C2=O)cc1 was read as SR-BI DiI-HDL act inactive, NSD2 HMT inh 51, ARNT-TACC3 inh inactive, sPLA2-III inh inactive, XiGFP reactiv inactive, SR-BI HDL uptake inactive and Alpha artifact inactive.
Screening CC(C)Oc1ccc(CCN)cc1Cl returned SR-BI DiI-HDL act inactive, NSD2 HMT inh inactive, ARNT-TACC3 inh inactive, sPLA2-III inh 23, XiGFP reactiv inactive, SR-BI HDL uptake inactive, sPLA2 confirm inactive and 535nm interf inactive.
`O=C(Cc1ccncc1)N1CCCCN2[C@H](CO)[C@@H](c3ccc(C#CC4(O)CCCC4)cc3)[C@@H]2C1` gave ARNT-TACC3 inh inactive and XiGFP reactiv inactive.
Screening CN=C1CN=C(c2ccc[nH]2)c2cc(Cl)ccc2N1 returned NSD2 HMT inh inactive, sPLA2-III inh 19, sPLA2 confirm inactive and 535nm interf inactive.
C[C@@H]1O[C@@H](O[C@H]2C[C@@H](O)[C@]3(CO)[C@H]4[C@H](O)C[C@]5(C)[C@@H](C6COC(=O)C6)CC[C@]5(O)[C@@H]4CC[C@]3(O)C2)[C@H](O)[C@H](O)[C@H]1O (stereo partly specified) was read as SR-BI DiI-HDL act inactive, ARNT-TACC3 inh inactive, sPLA2-III inh inactive, XiGFP reactiv inactive and SR-BI HDL uptake inactive.
COc1ccc(N2C(=O)NC(=O)/C(=C/c3ccc([N+](=O)[O-])s3)C2=O)cc1 was read as NSD2 HMT inh inactive, sPLA2-III inh inactive and XiGFP reactiv inactive.
Screening CN(C)c1ccc(/C=C/c2cc[n+](C)c3ccccc23)cc1 returned SR-BI DiI-HDL act inactive, NSD2 HMT inh 62, ARNT-TACC3 inh inactive, sPLA2-III inh 26, XiGFP reactiv inactive, SR-BI HDL uptake inactive, sPLA2 confirm 33, 535nm interf inactive and BODIPY interf DR inactive.
CCCCc1ccc2[nH]cc(CCN)c2c1 was read as SR-BI DiI-HDL act inactive, NSD2 HMT inh inactive, ARNT-TACC3 inh inactive, sPLA2-III inh 30, SR-BI HDL uptake inactive, sPLA2 confirm inactive and 535nm interf inactive.
CCCCOc1ccc(CCN)cc1Cl was read as SR-BI DiI-HDL act inactive, NSD2 HMT inh inactive, ARNT-TACC3 inh inactive, sPLA2-III inh inactive, XiGFP reactiv inactive and SR-BI HDL uptake inactive.
`COC(=O)C1C2c3ccccc3C(c3ccccc32)C1(C)C(=O)OC` (stereo unspecified) gave SR-BI DiI-HDL act inactive, NSD2 HMT inh inactive, ARNT-TACC3 inh inactive, sPLA2-III inh inactive, XiGFP reactiv inactive and SR-BI HDL uptake inactive.
`CCOC(=O)c1c(/N=C/c2c(O)n(-c3cccc(C)c3)c(=O)[nH]c2=O)sc2c1CCCC2` gave SR-BI DiI-HDL act inactive, NSD2 HMT inh inactive, ARNT-TACC3 inh inactive, sPLA2-III inh 20, XiGFP reactiv inactive, SR-BI HDL uptake inactive, sPLA2 confirm inactive and 535nm interf inactive.

High-throughput results: PubChem BioAssay, several laboratories
